From ChEMBL document CHEMBL2169804, “Novel histone deacetylase 8 ligands without a zinc chelating group: exploring an 'upside-down' binding pose” (Bioorg Med Chem Lett, 2012)
Blank lines part the entries; values can stand above or below the compound they belong to. Activity calls are given as the source filed them. No cut-off for these calls is given here.

Assays:
Histone deacetylase 8 = molecular target: T1, Histone deacetylase 8 (Homo sapiens, UniProt Q9BY41); assay: Inhibition of human recombinant HDAC8 using fluor de Lys as substrate preincubated for 5 mins followed by substrate addition measured after 25 mins by microplate reader analysis
T1 sequence (Q9BY41 whole entry): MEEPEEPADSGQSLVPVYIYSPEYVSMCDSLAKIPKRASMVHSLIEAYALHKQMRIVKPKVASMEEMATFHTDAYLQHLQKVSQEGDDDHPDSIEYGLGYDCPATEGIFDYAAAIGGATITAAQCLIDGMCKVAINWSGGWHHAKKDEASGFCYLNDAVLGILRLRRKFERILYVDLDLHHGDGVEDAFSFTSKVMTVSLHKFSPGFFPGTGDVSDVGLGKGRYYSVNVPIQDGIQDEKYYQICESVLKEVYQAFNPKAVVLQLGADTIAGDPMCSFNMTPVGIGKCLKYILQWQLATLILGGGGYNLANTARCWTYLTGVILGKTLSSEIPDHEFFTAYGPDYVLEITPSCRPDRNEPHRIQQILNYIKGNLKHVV

[1] = molecular target: T2, Histone deacetylase 8 (Homo sapiens) (UniProt Q9BY41); assay: (§1) Binding affinity to human recombinant HDAC8 expressed in Escherichia coli assessed as increase in enzyme biotinylation level preincubated for 3 hrs followed by denaturation measured after 60 mins by Western blot-based photoaffinity labelling method
T2 sequence (whole entry): T1 sequence (Q9BY41 whole entry)
Summary of the method: (§2)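 Probe, or probe plus competitor, preincubated 3 h at room temperature, then irradiated at 254 nm for 3 × 1 min with 1 min rests. For denaturing runs, SDS was added to 2% w/v final and held 30 min at 37 °C.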

Histone deacetylase 3 [2] = molecular target: T3, Histone deacetylase 3 (Homo sapiens, UniProt O15379); assay: Inhibition of human recombinant HDAC3 using Boc-Lys(Ac)-AMC as substrate at 66 uM preincubated for 5 mins followed by substrate addition measured after 30 mins by microplate reader analysis
Histone deacetylase 2 [3] = molecular target: T4, Histone deacetylase 2 (Homo sapiens, UniProt Q92769); assay: Inhibition of human recombinant HDAC2 using Boc-Lys(Ac)-AMC as substrate preincubated for 5 mins followed by substrate addition measured after 30 mins by microplate reader analysis
Histone deacetylase 1 [4] = molecular target: T5, Histone deacetylase 1 (Homo sapiens, UniProt Q13547); assay: Inhibition of human recombinant HDAC1 using Boc-Lys(Ac)-AMC as substrate preincubated for 5 mins followed by substrate addition measured after 30 mins by microplate reader analysis
Histone deacetylase 3 [5] = molecular target: T3, Histone deacetylase 3; assay: Inhibition of human recombinant HDAC3 using Boc-Lys(Ac)-AMC as substrate preincubated for 5 mins followed by substrate addition measured after 30 mins by microplate reader analysis
[6] = molecular target: T2, Histone deacetylase 8 (Homo sapiens); assay: Binding affinity to human recombinant HDAC8 expressed in Escherichia coli assessed as enzyme biotinylation level at […] preincubated for 3 hrs followed by denaturation measured after 60 mins by Western blot-based photoaffinity labelling method in presence of 0.25 and […] SAHA
[7] = molecular target: T2, Histone deacetylase 8 (Homo sapiens); assay: (§3) Binding affinity to human recombinant HDAC8 expressed in Escherichia coli assessed as enzyme biotinylation level at 1.5 uM under non denaturating condition after 3 hrs by Western blot-based photoaffinity labelling method in presence of 37.5 and 75 uM TSA; summary of the method: as §2
Histone deacetylase 1 [8] = molecular target: T5, Histone deacetylase 1; assay: Inhibition of nuclear HDAC1 in human SH-SY5Y cells assessed as increase in histone H4 acetylation after 24 hrs by Western blot analysis; format: cell-based
Summary of the method: (§4)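 SH-SY5Y cells were grown to 80% confluence in 1:1 DMEM:OPTI-MEM with 10% FBS. They were treated with vehicle or compound for 24 h at 37 °C, 5% CO2, then lysed in RIPA buffer with protease and phosphatase inhibitors. Lysate containing 20 µg protein was run by SDS-PAGE and blotted with anti-acetyl α-tubulin or anti-acetyl histone H4 (1:1000) overnight at 4 °C, with anti-GAPDH as reference. Detection was by chemiluminescence on a CCD camera.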

[9] = molecular target: T2, Histone deacetylase 8 (Homo sapiens); assay: as §1, with “as” for “as increase in”, “level at 5 uM” for “level”, “method in presence of 250 uM 7-[4-(3,5-Dimethyl-benzyloxy)phenylcarbamoyl]heptanoic acid methyl ester” for “method”; summary of the method: as §2
[10] = molecular target: T2, Histone deacetylase 8 (Homo sapiens); assay: as §3, with “7-[4-(3,5-Dimethyl-benzyloxy)phenylcarbamoyl]heptanoic acid methyl ester” for “37.5 and 75 uM TSA”; summary of the method: as §2
[11] = molecular target: T6, Protein deacetylase HDAC6 (Homo sapiens) (UniProt Q9UBN7); assay: Inhibition of cytoplasmic HDAC6 in human SH-SY5Y cells assessed as alpha-tubulin acetylation at 31.25 to 125 uM after 24 hrs by Western blot analysis; format: cell-based; summary of the method: as §4
T6 sequence (whole entry): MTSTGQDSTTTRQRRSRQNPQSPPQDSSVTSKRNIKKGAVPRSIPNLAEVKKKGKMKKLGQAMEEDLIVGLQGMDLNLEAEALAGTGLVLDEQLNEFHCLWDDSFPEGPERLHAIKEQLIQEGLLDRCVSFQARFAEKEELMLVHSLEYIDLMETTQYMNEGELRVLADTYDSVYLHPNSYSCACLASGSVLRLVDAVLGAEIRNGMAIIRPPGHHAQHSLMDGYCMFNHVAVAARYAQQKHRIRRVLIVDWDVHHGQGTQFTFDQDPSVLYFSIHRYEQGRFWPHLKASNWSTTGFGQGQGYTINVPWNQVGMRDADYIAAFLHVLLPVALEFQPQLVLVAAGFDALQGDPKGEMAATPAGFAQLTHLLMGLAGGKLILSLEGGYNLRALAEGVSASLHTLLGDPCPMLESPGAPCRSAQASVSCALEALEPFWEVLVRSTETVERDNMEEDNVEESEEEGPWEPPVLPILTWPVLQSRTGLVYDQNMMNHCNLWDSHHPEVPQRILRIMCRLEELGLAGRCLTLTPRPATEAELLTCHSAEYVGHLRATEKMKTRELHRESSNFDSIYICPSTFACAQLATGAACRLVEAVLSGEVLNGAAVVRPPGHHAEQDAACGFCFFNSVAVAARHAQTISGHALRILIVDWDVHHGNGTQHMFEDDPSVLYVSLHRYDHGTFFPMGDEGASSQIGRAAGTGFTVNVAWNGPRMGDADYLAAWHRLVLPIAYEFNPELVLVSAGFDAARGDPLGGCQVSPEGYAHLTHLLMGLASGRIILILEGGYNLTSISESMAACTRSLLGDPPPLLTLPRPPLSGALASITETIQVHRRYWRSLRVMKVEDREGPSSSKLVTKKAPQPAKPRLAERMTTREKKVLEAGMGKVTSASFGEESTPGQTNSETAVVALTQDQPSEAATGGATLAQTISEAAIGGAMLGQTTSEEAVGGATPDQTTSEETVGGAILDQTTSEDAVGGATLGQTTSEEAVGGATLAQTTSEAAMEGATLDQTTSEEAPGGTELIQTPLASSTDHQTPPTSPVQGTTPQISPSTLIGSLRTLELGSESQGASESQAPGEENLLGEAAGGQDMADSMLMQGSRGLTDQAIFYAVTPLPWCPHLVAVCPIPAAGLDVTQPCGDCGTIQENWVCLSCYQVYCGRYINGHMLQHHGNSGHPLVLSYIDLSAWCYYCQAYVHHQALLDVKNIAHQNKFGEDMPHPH

Histone deacetylase 2 [12] = molecular target: T4, Histone deacetylase 2; assay: Inhibition of nuclear HDAC2 in human SH-SY5Y cells assessed as increase in histone H4 acetylation after 24 hrs by Western blot analysis; format: cell-based; summary of the method: as §4
[13] = molecular target: T2, Histone deacetylase 8 (Homo sapiens); assay: Binding affinity to human recombinant HDAC8 expressed in Escherichia coli assessed as enzyme biotinylation level at 1.5 uM under non denaturating condition after 3 hrs by Western blot-based photoaffinity labelling method in presence of 37.5 and 75 uM SAHA; summary of the method: as §2
[14] = molecular target: T2, Histone deacetylase 8 (Homo sapiens); assay: Binding affinity to human recombinant HDAC8 expressed in Escherichia coli assessed as enzyme biotinylation level at 1.5 uM under non denaturating condition after 3 hrs by Western blot-based photoaffinity labelling method in presence of 37.5 and 75 uM PCI34051; summary of the method: as §2
Histone deacetylase 3 [15] = molecular target: T3, Histone deacetylase 3; assay: Inhibition of nuclear HDAC3 in human SH-SY5Y cells assessed as increase in histone H4 acetylation after 24 hrs by Western blot analysis; format: cell-based; summary of the method: as §4
[16] = molecular target: T2, Histone deacetylase 8 (Homo sapiens); assay: Inhibition of nuclear HDAC8 in human SH-SY5Y cells assessed as increase in histone H4 acetylation after 24 hrs by Western blot analysis; format: cell-based; summary of the method: as §4
[17] = molecular target: T6, Protein deacetylase HDAC6 (Homo sapiens); assay: Inhibition of cytoplasmic HDAC6 in human SH-SY5Y cells assessed as alpha-tubulin acetylation at 1 uM after 24 hrs by Western blot analysis; format: cell-based; summary of the method: as §4
[18] = molecular target: T2, Histone deacetylase 8 (Homo sapiens); assay: Inhibition of human recombinant HDAC8 using fluor de Lys as substrate assessed as residual activity at 66 uM preincubated for 5 mins followed by substrate addition measured after 25 mins by microplate reader analysis
[19] = molecular target: T2, Histone deacetylase 8 (Homo sapiens); assay: Binding affinity to human recombinant HDAC8 expressed in Escherichia coli assessed as increase in enzyme biotinylation level at […] preincubated for 3 hrs followed by denaturation measured after 60 mins by Western blot-based photoaffinity labelling method
[20] = molecular target: T2, Histone deacetylase 8 (Homo sapiens); assay: Binding affinity to human recombinant HDAC8 expressed in Escherichia coli assessed as increase in enzyme biotinylation level at […] under non denaturating condition after 3 hrs by Western blot-based photoaffinity labelling method
[21] = molecular target: T2, Histone deacetylase 8 (Homo sapiens); assay: Binding affinity to human recombinant HDAC8 expressed in Escherichia coli assessed as enzyme biotinylation level at 5 uM preincubated for 3 hrs followed by denaturation measured after 60 mins by Western blot-based photoaffinity labelling method in presence of 250 uM PCI34051; summary of the method: as §2
[22] = molecular target: T2, Histone deacetylase 8 (Homo sapiens); assay: Binding affinity to human recombinant HDAC8 expressed in Escherichia coli assessed as increase in enzyme biotinylation level at 5 uM preincubated for 3 hrs followed by denaturation measured after 60 mins by Western blot-based photoaffinity labelling method in presence of 5 uM SAHA; summary of the method: as §2
[23] = molecular target: T2, Histone deacetylase 8 (Homo sapiens); assay: Binding affinity to human recombinant HDAC8 expressed in Escherichia coli assessed as enzyme biotinylation level at 5 uM preincubated for 3 hrs followed by denaturation measured after 60 mins by Western blot-based photoaffinity labelling method in presence of 250 uM SAHA; summary of the method: as §2
[24] = molecular target: T2, Histone deacetylase 8 (Homo sapiens); assay: Binding affinity to human recombinant HDAC8 expressed in Escherichia coli assessed as enzyme biotinylation level at 5 uM preincubated for 3 hrs followed by denaturation measured after 60 mins by Western blot-based photoaffinity labelling method in presence of 250 uM TSA; summary of the method: as §2

T3 sequence (O15379 whole entry): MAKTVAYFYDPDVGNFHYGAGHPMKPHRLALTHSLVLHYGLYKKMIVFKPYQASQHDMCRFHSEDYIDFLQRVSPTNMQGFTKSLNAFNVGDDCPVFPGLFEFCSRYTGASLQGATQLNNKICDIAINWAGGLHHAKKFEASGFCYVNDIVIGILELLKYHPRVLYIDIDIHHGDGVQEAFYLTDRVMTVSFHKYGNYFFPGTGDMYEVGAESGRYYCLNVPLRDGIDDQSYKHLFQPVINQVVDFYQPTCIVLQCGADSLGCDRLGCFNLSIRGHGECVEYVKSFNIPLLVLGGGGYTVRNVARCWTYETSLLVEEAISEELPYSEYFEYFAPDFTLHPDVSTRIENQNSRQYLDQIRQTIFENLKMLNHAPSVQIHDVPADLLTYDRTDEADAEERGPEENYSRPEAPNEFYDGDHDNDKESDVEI
T5 sequence (Q13547 whole entry): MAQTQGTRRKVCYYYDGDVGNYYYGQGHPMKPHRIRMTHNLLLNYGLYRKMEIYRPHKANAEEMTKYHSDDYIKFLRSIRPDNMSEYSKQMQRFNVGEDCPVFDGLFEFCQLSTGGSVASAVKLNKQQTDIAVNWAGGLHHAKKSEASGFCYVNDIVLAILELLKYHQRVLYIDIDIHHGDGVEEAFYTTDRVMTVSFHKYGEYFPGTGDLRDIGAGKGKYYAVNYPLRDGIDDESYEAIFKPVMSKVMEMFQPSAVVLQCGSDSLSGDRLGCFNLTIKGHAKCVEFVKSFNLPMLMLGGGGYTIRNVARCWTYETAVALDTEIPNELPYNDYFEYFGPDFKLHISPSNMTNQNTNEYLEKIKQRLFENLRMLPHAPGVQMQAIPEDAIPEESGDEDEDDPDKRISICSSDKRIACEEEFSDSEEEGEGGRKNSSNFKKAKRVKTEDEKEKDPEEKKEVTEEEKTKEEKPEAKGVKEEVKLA
T4 sequence (Q92769 whole entry): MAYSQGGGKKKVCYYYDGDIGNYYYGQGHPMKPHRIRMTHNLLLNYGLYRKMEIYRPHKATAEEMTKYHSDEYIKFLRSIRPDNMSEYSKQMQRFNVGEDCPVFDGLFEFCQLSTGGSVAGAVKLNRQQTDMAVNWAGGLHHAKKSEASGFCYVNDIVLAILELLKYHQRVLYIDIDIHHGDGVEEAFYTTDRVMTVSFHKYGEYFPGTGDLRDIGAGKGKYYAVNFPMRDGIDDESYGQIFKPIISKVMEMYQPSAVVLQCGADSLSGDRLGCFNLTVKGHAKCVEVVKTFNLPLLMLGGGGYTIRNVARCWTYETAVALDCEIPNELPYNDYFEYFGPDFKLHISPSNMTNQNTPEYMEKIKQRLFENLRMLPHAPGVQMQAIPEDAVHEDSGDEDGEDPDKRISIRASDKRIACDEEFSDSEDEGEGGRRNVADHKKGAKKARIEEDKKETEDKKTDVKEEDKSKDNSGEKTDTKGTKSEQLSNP

Structure (SMILES): COc1cc(COc2ccc(NC(=O)CCCCCCC(=O)OCCN=[N+]=[N-])cc2)cc(N=[N+]=[N-])c1
Activity [1]: Dose-dependent effect
IC50 (Histone deacetylase 8; read-out: IC50): 67.5 µM
inhibition (Histone deacetylase 3 [2]): inactive
IC50 (Histone deacetylase 2 [3]): 72 µM
IC50 (Histone deacetylase 1 [4]): 111 µM

Structure (SMILES): [N-]=[N+]=NCc1cc(N=[N+]=[N-])cc(C(=O)Nc2ccc(-c3cc(C(=O)NCCCCCCC(=O)NO)no3)cc2)c1
Ki (Histone deacetylase 3 [5]): 0.023 µM

Structure (SMILES): [N-]=[N+]=NCc1cc(COc2ccc(NC(=O)CCCCCCC(=O)NO)cc2)cc(N=[N+]=[N-])c1
Activity [6]: inactive
Activity [1]: Dose-dependent effect
Ki (Histone deacetylase 3 [5]): 0.74 µM

Structure (SMILES): COC(=O)CCCCCCC(=O)Nc1cnn(Cc2cc(CN=[N+]=[N-])cc(N=[N+]=[N-])c2)c1
IC50 (Histone deacetylase 8; read-out: IC50): 36 µM

Structure (SMILES): COc1cc(COc2ccc(NC(=O)CCCCCCC(=O)OCc3ccc(CN=[N+]=[N-])cc3)cc2)cc(N=[N+]=[N-])c1
Activity [7]: inactive
inhibition (Histone deacetylase 1 [8]): Dose-dependent effect
Activity [9]: inactive
Activity [10]: inactive
inhibition [11]: inactive
inhibition (Histone deacetylase 2 [12]): Dose-dependent effect
IC50 (Histone deacetylase 8; read-out: IC50): 28 µM
Activity [13]: inactive
inhibition (Histone deacetylase 3 [2]): inactive
IC50 (Histone deacetylase 2 [3]): 79 µM
Activity [14]: inactive
IC50 (Histone deacetylase 1 [4]): 86 µM
inhibition (Histone deacetylase 3 [15]): Dose-dependent effect
inhibition [16]: Dose-dependent effect

Structure (SMILES): CC(C)(C)OC(=O)CCCCCCC(=O)Nc1ccc(OCc2cc(CN=[N+]=[N-])cc(N=[N+]=[N-])c2)cc1
IC50 (Histone deacetylase 8; read-out: IC50): 42.6 µM

Structure (SMILES): O=C(NO)c1ccc(Cn2c3ccccc3c3ccccc32)cc1
inhibition [17]: Active

Structure (SMILES): [N-]=[N+]=NCc1cc(Cn2cc(NC(=O)CCCCCCC(=O)NO)cn2)cc(N=[N+]=[N-])c1
Ki (Histone deacetylase 3 [5]): 0.064 µM

Structure (SMILES): COC(=O)CCCCCCNC(=O)c1cc(-c2ccc(NC(=O)c3cc(CN=[N+]=[N-])cc(N=[N+]=[N-])c3)cc2)on1
IC50 (Histone deacetylase 8; read-out: IC50): 47.1 µM

Results, then the compound that gave them:

IC50 (Histone deacetylase 8; read-out: IC50): 47.8 µM
Structure (SMILES): COC(=O)CCCCCCC(=O)Nc1ccc(OCc2cc(C)cc(C)c2)cc1

IC50 (Histone deacetylase 8): Not Active
Structure (SMILES): CCCCCCCC(=O)Nc1ccc(OCc2cc(C)cc(C)c2)cc1

IC50 (Histone deacetylase 8; read-out: IC50): 53.2 µM
Structure (SMILES): Cc1cc(C)cc(COc2ccc(NC(=O)CCCCCCC(=O)OC(C)(C)C)cc2)c1

Activity [18]: > 50%
IC50 (Histone deacetylase 8): Not Active
Structure (SMILES): COC(=O)CCCCCCC(=O)Nc1ccc(OCc2ccccc2)cc1

Activity [19]: Active
Activity [20]: Active
Activity [9]: inactive
Activity [21]: inactive
Activity [1]: Dose-dependent effect
Activity [22]: Active
IC50 (Histone deacetylase 8; read-out: IC50): 37.4 µM
Activity [23]: inactive
Activity [24]: inactive
Structure (SMILES): COC(=O)CCCCCCC(=O)Nc1ccc(OCc2cc(CN=[N+]=[N-])cc(N=[N+]=[N-])c2)cc1
